≈ marks a conversion by molar mass, not a printed value.
Legend:
MCF7 [1] = assay: Cytotoxicity against human MCF7 cells assessed as cell growth inhibition after 72 hrs by MTT assay; type: functional, cell-based; settings: MCF7, 72 h
Outline: (§1)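 MTT growth assay in human cancer lines (MCF-7, HepG2, BGC-823, HeLa, A549), 72 h after treatment; 5-fluorouracil as reference. IC50 (μg/mL) taken as concentration giving 50% growth inhibition versus untreated control.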

[2] = Cytotoxicity against human BCG823 cells assessed as cell growth inhibition after 72 hrs by MTT assay; type: functional, cell-based; settings: BCG823, 72 h; outline: as §1
HeLa [3] = assay: Cytotoxicity against human HeLa cells assessed as cell growth inhibition after 72 hrs by MTT assay; type: functional, cell-based; outline: as §1
A549 [4] = assay: Cytotoxicity against human A549 cells assessed as cell growth inhibition after 72 hrs by MTT assay; type: functional, cell-based; settings: A549, 72 h; outline: as §1
HepG2 [5] = assay: Cytotoxicity against human HepG2 cells assessed as cell growth inhibition after 72 hrs by MTT assay; type: functional, cell-based; settings: HepG2, 72 h; outline: as §1
[6] = system: MCF-7, HepG2, BGC-823, HeLa, A549 cancer cell lines (Homo sapiens); assay: Cytotoxicity against human MCF-7, HepG2, BGC-823, HeLa and A549 cells assessed as cell growth inhibition at 20 ug/ml after 72 hrs by MTT assay; settings: read-out: GI
HepG2 [7] = assay: Cytotoxicity against human HepG2 cells assessed as cell growth inhibition at 20 ug/ml after 72 hrs by MTT assay; type: functional; settings: HepG2, 72 h, read-out: GI
HeLa [8] = assay: Cytotoxicity against human HeLa cells assessed as cell growth inhibition at 20 ug/ml after 72 hrs by MTT assay; type: functional; settings: read-out: GI
[9] = Cytotoxicity against human BCG823 cells assessed as cell growth inhibition at 20 ug/ml after 72 hrs by MTT assay; type: functional; settings: BCG823, 72 h, read-out: GI
A549 [10] = assay: Cytotoxicity against human A549 cells assessed as cell growth inhibition at 20 ug/ml after 72 hrs by MTT assay; type: functional; settings: A549, 72 h, read-out: GI
MCF7 [11] = assay: Cytotoxicity against human MCF7 cells assessed as cell growth inhibition at 20 ug/ml after 72 hrs by MTT assay; type: functional; settings: MCF7, 72 h, read-out: GI

Row | SMILES | IC50 (MCF7 [1]) | IC50 [2] | IC50 (HeLa [3]) | IC50 (A549 [4]) | IC50 (HepG2 [5]) | inhibition at 72 h, 20 ug/ml [6] | inhibition of growth at 20 µg/mL (HepG2 [7]) | inhibition of growth at 20 µg/mL (HeLa [8]) | inhibition of growth at 20 µg/mL [9] | inhibition of growth at 20 µg/mL (A549 [10]) | inhibition of growth at 20 µg/mL (MCF7 [11])
1 | CN(C(=O)NC(=O)c1c(F)cccc1F)c1nc(C(F)(F)F)c(C(=O)N/N=C/c2ccccc2C(F)(F)F)s1 | 20.4 µg/mL (≈ 35.3 µM) | 16.9 µg/mL (≈ 29.3 µM) | 19.6 µg/mL (≈ 33.8 µM) | 17.9 µg/mL (≈ 30.9 µM) | 26.1 µg/mL (≈ 45 µM) | – | – | – | – | – | –
2 | CN(C(=O)NC(=O)c1cccc(C(F)(F)F)c1)c1nc(C(F)(F)F)c(C(=O)N/N=C/c2ccc(C(F)(F)F)cc2)s1 | 6.5 µg/mL (≈ 10.6 µM) | 4.22 µg/mL (≈ 6.9 µM) | 7.35 µg/mL (≈ 12 µM) | 6.2 µg/mL (≈ 10.1 µM) | 7.71 µg/mL (≈ 12.6 µM) | – | – | – | – | – | –
3 | CN(C(=O)NC(=O)c1ccc(Cl)cc1Cl)c1nc(C(F)(F)F)c(C(=O)N/N=C/c2cc(C(F)(F)F)cc(C(F)(F)F)c2)s1 | > 100 µg/mL | > 100 µg/mL | > 100 µg/mL | > 100 µg/mL | > 100 µg/mL | – | – | – | – | – | –
4 | CCOC(=O)c1sc(NC)nc1C | – | – | – | – | – | < 10% | < 10% | < 10% | < 10% | < 10% | < 10%
5 | COc1ccc(/C=N/NC(=O)c2sc(N(C)C(=O)NC(=O)c3c(F)cccc3F)nc2C)cc1 | – | – | – | – | 22.7 µg/mL (≈ 46.5 µM) | – | – | – | – | – | –
6 | Cc1nc(N(C)C(=O)NC(=O)c2c(F)cccc2F)sc1C(=O)N/N=C/c1cc(C(F)(F)F)cc(C(F)(F)F)c1 | 11.6 µg/mL (≈ 19.6 µM) | 14.1 µg/mL (≈ 23.7 µM) | 12.2 µg/mL (≈ 20.6 µM) | 13 µg/mL (≈ 21.9 µM) | 11.4 µg/mL (≈ 19.1 µM) | – | – | – | – | – | –
7 | CN(C(=O)NC(=O)c1ccccc1F)c1nc(C(F)(F)F)c(C(=O)N/N=C/c2ccc(C(F)(F)F)cc2)s1 | 4.98 µg/mL (≈ 8.87 µM) | 3.87 µg/mL (≈ 6.89 µM) | 3.97 µg/mL (≈ 7.07 µM) | 5.68 µg/mL (≈ 10.1 µM) | 4.56 µg/mL (≈ 8.12 µM) | – | – | – | – | – | –
8 | CN(C(=O)NC(=O)c1ccc(C(F)(F)F)cc1)c1nc(C(F)(F)F)c(C(=O)N/N=C/c2ccc(C(F)(F)F)cc2)s1 | > 100 µg/mL | > 100 µg/mL | > 100 µg/mL | > 100 µg/mL | > 100 µg/mL | – | – | – | – | – | –
9 | CN(C(=O)NC(=O)c1ccccc1[N+](=O)[O-])c1nc(C(F)(F)F)c(C(=O)N/N=C/c2ccc([N+](=O)[O-])cc2)s1 | 21.2 µg/mL (≈ 37.5 µM) | 15.7 µg/mL (≈ 27.7 µM) | 18.4 µg/mL (≈ 32.6 µM) | 17.6 µg/mL (≈ 31.2 µM) | 25.2 µg/mL (≈ 44.6 µM) | – | – | – | – | – | –
10 | CN(C(=O)NC(=O)c1ccc(C(F)(F)F)cc1)c1nc(C(F)(F)F)c(C(=O)N/N=C/c2cc(C(F)(F)F)cc(C(F)(F)F)c2)s1 | 7.37 µg/mL (≈ 10.8 µM) | 1.77 µg/mL (≈ 2.61 µM) | 5.78 µg/mL (≈ 8.51 µM) | 5.9 µg/mL (≈ 8.68 µM) | 8.35 µg/mL (≈ 12.3 µM) | – | – | – | – | – | –
11 | CN(C(=O)NC(=O)c1ccccc1F)c1nc(C(F)(F)F)c(C(=O)N/N=C/c2ccccc2C(F)(F)F)s1 | 12.2 µg/mL (≈ 21.8 µM) | 4.67 µg/mL (≈ 8.32 µM) | 10.1 µg/mL (≈ 18 µM) | 6.32 µg/mL (≈ 11.3 µM) | 5.39 µg/mL (≈ 9.6 µM) | – | – | – | – | – | –
12 | CN(C(=O)NC(=O)c1c(F)cccc1F)c1nc(C(F)(F)F)c(C(=O)N/N=C/c2ccc(C(F)(F)F)cc2)s1 | 35.3 µg/mL (≈ 61 µM) | 34.9 µg/mL (≈ 60.2 µM) | 30.6 µg/mL (≈ 52.8 µM) | 40.1 µg/mL (≈ 69.2 µM) | 49.6 µg/mL (≈ 85.6 µM) | – | – | – | – | – | –
13 | Cc1nc(N(C)C(=O)NC(=O)c2c(F)cccc2F)sc1C(=O)N/N=C/c1ccccc1Cl | – | – | – | – | > 100 µg/mL | – | – | – | – | – | –
14 | CN(C(=O)NC(=O)c1c(F)cccc1F)c1nc(C(F)(F)F)c(C(=O)N/N=C/c2cc(C(F)(F)F)cc(C(F)(F)F)c2)s1 | 6.85 µg/mL (≈ 10.6 µM) | 5.28 µg/mL (≈ 8.16 µM) | 5.62 µg/mL (≈ 8.68 µM) | 17.3 µg/mL (≈ 26.7 µM) | 6.28 µg/mL (≈ 9.7 µM) | – | – | – | – | – | –
15 | Cc1nc(N(C)C(=O)NC(=O)c2ccc(Cl)cc2Cl)sc1C(=O)N/N=C/c1ccc(C(F)(F)F)cc1 | 24.5 µg/mL (≈ 43.9 µM) | 38 µg/mL (≈ 68 µM) | 20.3 µg/mL (≈ 36.4 µM) | 30.2 µg/mL (≈ 54.1 µM) | > 100 µg/mL | – | – | – | – | – | –
16 | Cc1nc(N(C)C(=O)NC(=O)c2c(F)cccc2F)sc1C(=O)N/N=C/c1ccccc1 | – | – | – | – | 54.3 µg/mL (≈ 119 µM) | – | – | – | – | – | –
17 | CN(C(=O)NC(=O)c1ccc([N+](=O)[O-])cc1)c1nc(C(F)(F)F)c(C(=O)N/N=C/c2cccc(C(F)(F)F)c2)s1 | 4.39 µg/mL (≈ 7.46 µM) | 1.67 µg/mL (≈ 2.84 µM) | 4.12 µg/mL (≈ 7 µM) | 5.42 µg/mL (≈ 9.21 µM) | 4.73 µg/mL (≈ 8.04 µM) | – | – | – | – | – | –
18 | CCOC(=O)c1sc(NC)nc1C(F)(F)F | – | – | – | – | – | < 10% | < 10% | < 10% | < 10% | < 10% | < 10%
19 | CN(C(=O)NC(=O)c1ccc(F)c(F)c1)c1nc(C(F)(F)F)c(C(=O)N/N=C/c2ccc([N+](=O)[O-])cc2)s1 | 4.81 µg/mL (≈ 8.64 µM) | 2.99 µg/mL (≈ 5.37 µM) | 5.08 µg/mL (≈ 9.13 µM) | 5.78 µg/mL (≈ 10.4 µM) | 6.23 µg/mL (≈ 11.2 µM) | – | – | – | – | – | –
20 | CN(C(=O)NC(=O)c1cccc(C(F)(F)F)c1)c1nc(C(F)(F)F)c(C(=O)N/N=C/c2ccccc2C(F)(F)F)s1 | 7.69 µg/mL (≈ 12.6 µM) | 7.29 µg/mL (≈ 11.9 µM) | 7.37 µg/mL (≈ 12.1 µM) | 12.1 µg/mL (≈ 19.8 µM) | 10.4 µg/mL (≈ 17 µM) | – | – | – | – | – | –
21 | Cc1nc(N(C)C(=O)NC(=O)c2c(F)cccc2F)sc1C(=O)N/N=C/c1ccc(C(F)(F)F)cc1 | 30.6 µg/mL (≈ 58.2 µM) | 65.5 µg/mL (≈ 125 µM) | 40.5 µg/mL (≈ 77.2 µM) | 60.4 µg/mL (≈ 115 µM) | > 100 µg/mL | – | – | – | – | – | –
